Common to all, as to format: functional, organism-based
Test [1] is filed under the species Cavia porcellus. Kind of test: Tested for agonist potency by conducting tests on electrically stimulated guinea pig ileal longitudinal muscle preparation. The note with it: Muscle tissue. In short, it runs like this: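 Electrically stimulated guinea pig ileal longitudinal muscle preparation. Values are arithmetic means of at least three experiments.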
The species entered for test [2] is Cavia porcellus. Kind of test: Tested for wash-resistant activity in guinea pig ileal longitudinal muscle preparation, after forty washes with Kreb's buffer pre-incubated with compound. Conditions: Muscle tissue. An outline of the steps: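 Electrically stimulated guinea pig ileal longitudinal muscle was incubated with agonist, then given forty washes with Krebs' buffer. Read-out was percent recovery of twitch height.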

The species entered for test [3] is Cavia porcellus. As to the kind of experiment: Tested for wash-resistant activity after forty post-washes (for removal of naltrexone) with Kreb's buffer pre-incubated with compound. In short, it runs like this:
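Agonist-treated guinea pig ileal longitudinal muscle was washed, then incubated with naltrexone (500 nM) for 15 min. A further forty washes with Krebs' buffer followed. Read-out was percent recovery of twitch height.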

Test [4] is filed under the species Cavia porcellus. Kind of test: Tested for wash-resistant activity by incubating guinea pig ileal longitudinal muscle (pre-treated with the compound) with naltrexone (500 nM).Number of determinations, n=3. The note with it: Muscle tissue. In short, it runs like this:
(§1)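 Agonist-treated guinea pig ileal longitudinal muscle was first washed forty times with Krebs' buffer. It was then incubated with naltrexone (500 nM) for 15 min. Read-out was percent recovery of twitch height.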

Test [5] is filed under the species Cavia porcellus. As to the kind of experiment: Tested for wash-resistant activity by incubating guinea pig ileal longitudinal muscle (pre-treated with the compound) with naltrexone (500 nM). Number of determinations, n=3. Conditions: Muscle tissue. An outline of the steps: as §1

The structures appear in SMILES notation.

The results in this text go back to ChEMBL document CHEMBL1127305, “kappa Opioid receptor selective affinity labels: electrophilic benzeneacetamides as kappa-selective opioid antagonists” (J Med Chem, 1994).

In test [1], `COC(=O)/C=C/C(=O)Nc1cccc([C@@H](CN2CCCC2)N(C)C(=O)Cc2ccc(Cl)c(Cl)c2)c1` gave an IC50 of 29 nM.

In the case of `CN(C(=O)Cc1ccc(Cl)c(Cl)c1)[C@H](CN1CCCC1)c1cccc(N=C=S)c1`, the figures for the Recovery in test [2], in test [3] and in test [4] were 0%, 0% and 41%, respectively. The IC50 in test [1] was 23.8 nM. In test [1], `CN(C(=O)Cc1ccc(Cl)c(Cl)c1)[C@H](CN1CCCC1)c1cccc(N)c1` gave an IC50 of 0.17 nM.

For the molecule `CN(C(=O)Cc1ccc(Cl)c(Cl)c1)[C@H](CN1CCCC1)c1ccc(N=C=S)cc1`, the IC50 in test [1] was found to be 38.6 nM.

Consider `COC(=O)/C=C/C(=O)Nc1ccc([C@@H](CN2CCCC2)N(C)C(=O)Cc2ccc(Cl)c(Cl)c2)cc1`, for which the IC50 in test [1] is 11.2 nM.

`CN(C(=O)Cc1ccc(Cl)c(Cl)c1)[C@@H](CN1CCCC1)c1ccccc1` had an IC50 in test [1] of 198 nM. For the molecule `CN(C(=O)Cc1ccc(Cl)c(Cl)c1)C(CN1CCCC1)c1ccc(N)cc1` (stereo not drawn), in test [1], the IC50 came out at 0.65 nM. In the case of `CN(C(=O)Cc1ccc(Cl)c(Cl)c1)[C@H](CN1CCCC1)c1ccccc1` [ICI-199,441], the Recovery in test [5] stood at 59%; in test [2], 20%. In test [1], this molecule yielded an IC50 of 0.27 nM.

What is called IC50 is the concentration at which inhibition is half-maximal. High values mean a need for much substance, low ones inhibition by little substance.
